{"source": "paper PMC12928844", "about": "(Nature, 2025)", "key": {"K^c/cP LUAD tumour cells": {"system": "K^c/cP LUAD tumour cells", "assay": "scRNA-seq tumour fitness score of K^c/cP tumours", "assay_type": "in vivo, mouse", "conditions": "3 weeks of treatment", "method_in_brief": "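KC/CP lung tumour-bearing mice (mixed C57BL/6;129S1, both sexes, littermate controls) received test compound at 100 mg kg−1 once daily i.p. in 40% (2-hydroxypropyl)-β-cyclodextrin, or vehicle. Tumour cells were filtered through 70 μm strainers, given ACK red-cell lysis, washed and counted for scRNA-seq. Malignant cells were called by inferCNV against normal mouse lung alveolar cells.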"}, "K^cPC PDAC tumours": {"system": "K^cPC PDAC tumours", "assay": "Autochthonous K^cPC PDAC mouse model treatment study", "assay_type": "in vivo", "conditions": "2 weeks of treatment, 10 mg kg−1 daily", "method_in_brief": "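C57BL/6;129S1 mixed-background mice of both sexes, with littermates as controls. Control and monotherapy groups went through the same procedure but received vehicle. The survival end point was set by overall health criteria scoring, and health status and weight were checked daily.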"}, "[1]": {"system": "NSD2 and H3K36me2 levels in cell lines", "assay": "Western blot after KRASi treatment", "assay_type": "cell-based", "conditions": "100 nM sotorasib, 1 day"}, "K^c/cP LUAD tumours": {"system": "K^c/cP LUAD tumours", "assay": "K^c/cP LUAD mouse model treatment study", "assay_type": "in vivo", "conditions": "at humane end point; about 100 nodules per mouse at start"}}}
{"compound": "C=CC(=O)N1CCN(c2nc(=O)n(-c3c(C)ccnc3C(C)C)c3nc(-c4c(O)cccc4F)c(F)cc23)[C@@H](C)C1", "note": "[KRASi, sotorasib]", "values": [{"measurement": "tumour fitness score (scRNA-seq)", "setting": "K^c/cP LUAD tumour cells", "value": "decreased score"}, {"measurement": "ERK1/2 phosphorylation in PDAC tumour lysates (western)", "setting": "K^cPC PDAC tumours", "value": "blocked ERK1 and ERK2 (ERK1/2) phosphorylation"}, {"measurement": "levels of NSD2 or H3K36me2 (western)", "setting": "[1]", "value": "does not impact"}, {"measurement": "individual tumours (nodules) eliminated", "setting": "K^c/cP LUAD tumours", "value": "~75", "unit": "%"}]}
